Measured values reported in paper PMC4230322 (Biochemistry, 2014).
Where “and” joins values, the source holds several entries; their conditions need not be identical. Identical values can stand only once. Values belong to the molecule of their own block, whether it stands above or below them.

Tests used:
SULT1A1 [1] = biological target: T1, SULT1A1 (Homo sapiens, UniProt P50225); details: PAP bound to SULT1A1, in favor of pore closure; cited from earlier work
SULT1A1 [2] = biological target: T1, SULT1A1; assay: Equilibrium binding of PAPS to SULT1A1; details: for Kd: pH 7.2, 25 °C
Method in brief: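 Human SULT1A1, codon-optimised, expressed in E. coli BL21(DE3) with a His/GST/MBP tag, then tag-cleaved. PAPS titrated into enzyme with MgCl2 5.0 mM and NaPO4 50 mM, pH 7.2, 25 ± 2 °C. Intrinsic fluorescence read at λex 290–295 nm, λem 345 nm. Dimer 0.05 μM for high-affinity Kd; 3.0 μM for first-site stoichiometry and low-affinity phase; 475 μM for full-site, at λex 297 nm. Triplicates averaged; single-site-per-dimer fit.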

SULT1A1 [3] = biological target: T1, SULT1A1; assay: Equilibrium binding of TAM and 1-HP to SULT1A1 forms E, E·PAP, E·
Method in brief: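 Acceptor titrated into SULT1A1 (0.05–10 μM dimer) with PAP 0–500 μM, MgCl2 5.0 mM, NaPO4 (25 or 50 mM), pH 7.2, 25 ± 2 °C. Intrinsic fluorescence read at λex 290 nm, λem 345 nm. Free enzyme had no PAP; 0.50 mM PAP saturates both sites; singly bound form used 9.0 μM dimer with 9.0 μM PAP. Biphasic phases fitted separately. Triplicates averaged; least-squares single-site fit.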

SULT1A1 [4] = biological target: T1, SULT1A1; assay: Initial rate of 1-HP sulfonation by SULT1A1; type: biochemical
Method in brief: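 Recombinant SULT1A1 at 1.0 nM dimer with MgCl2 5.0 mM and NaPO4 50 mM, pH 7.2, 25 ± 2 °C. Reactions started with PAPS: 2.0 μM saturates both sites, 0.30 μM only the first. Acceptor 8.0–200 nM. Product fluorescence read at λex 320 nm, λem 380 nm. […]. Duplicates; weighted least-squares fit in double-reciprocal form.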

SULT1A1 [5] = biological target: T1, SULT1A1; assay: Pre-steady-state PAPS binding; details: for Kd: read-out: koff/kon
Method in brief: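 Stopped-flow, excitation 290 nm, emission above 330 nm. Enzyme solution (MgCl2 5.0 mM, NaPO4, pH 7.2, 25 ± 2 °C) mixed 1:1 with PAPS solution. High-affinity site: 30 nM dimer. Low-affinity site: 2.0 μM dimer pre-equilibrated with PAPS, then mixed with higher PAPS. Pseudo-first-order; three curves per concentration (each 8–10 shots) at four PAPS levels. Single-exponential kobs; kon from slope, koff from intercept.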

SULT1A1 [6] = biological target: T1, SULT1A1; assay: Initial rate kinetics of TAM sulfation; type: biochemical
[7] = acceptor binding to E (no nucleotide), pH 7.2, 25 °C
[8] = acceptor binding to E·(PAP)2 (TAM: PAP 0.50 mM; 1-HP: PAP 2.0 µM)
[9] = 1-HP as substrate, E·PAP form, [PAPS] 0.30 μM
[10] = high-affinity PAPS binding site, pH 7.2, 25 °C
[11] = low-affinity PAPS binding site, dimer pre-equilibrated with PAPS

T1 sequence (P50225 whole entry): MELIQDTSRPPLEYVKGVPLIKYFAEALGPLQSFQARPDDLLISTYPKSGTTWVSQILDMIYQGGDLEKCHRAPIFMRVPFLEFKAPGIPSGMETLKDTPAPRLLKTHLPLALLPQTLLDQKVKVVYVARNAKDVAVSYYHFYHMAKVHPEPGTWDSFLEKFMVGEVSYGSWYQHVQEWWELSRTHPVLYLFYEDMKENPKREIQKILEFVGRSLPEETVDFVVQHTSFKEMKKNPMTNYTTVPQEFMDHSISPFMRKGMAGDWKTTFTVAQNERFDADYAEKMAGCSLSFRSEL

binding to SULT1A1 (SULT1A1 [2]; used in control titrations for inner-filter correction): does not bind SULT1A1
Compound: Nc1ncnc2c1ncn2[C@@H]1O[C@H](COP(=O)(O)O)[C@@H](O)[C@H]1O [AMP, Adenosine monophosphate]

Kd (SULT1A1 [3]; [7]): 670 nM | Kd (SULT1A1 [3]; [8]): 680 nM and 650 nM | stoichiometry of binding to E and E·(PAP)2 (SULT1A1 [3]; SULT1A1 10 μM dimer, PAP 0 or 0.50 mM): 2.0 ± 0.1 TAM bound per SULT1A1 dimer | ratio of Km for the singly and doubly occupied enzyme (SULT1A1 [6]): 23
Compound: CC/C(=C(\c1ccc(O)cc1)c1ccc(OCCN(C)C)cc1)c1ccccc1 [TAM, 4-hydroxytamoxifen]

The next lines start with the molecule.

Compound: Nc1ncnc2c1ncn2[C@@H]1O[C@H](COP(=O)(O)O)[C@@H](OP(=O)(O)O)[C@H]1O [PAP, 3′,5′-diphosphoadenosine]
isomerization equilibrium constant, Kiso (SULT1A1 [1]): 26

Compound: Oc1ccc2ccc3cccc4ccc1c2c34 [1-HP, 1-hydroxypyrene]
Kd (SULT1A1 [3]; [7]): 8000 nM | Kd (SULT1A1 [3]; [8]): 25 nM | kcat (SULT1A1 [4]; 1-HP as substrate, E·(PAP)2 form, [PAPS] 2.0 μM): 1000 (60) s^–1 | Km (SULT1A1 [4]; [9]): 0.041 µM | kcat (SULT1A1 [4]; [9]): 130 (20) s^–1 | effect of PAPS occupancy on Km (SULT1A1 [4]; 1-HP sulfonation): not affected by PAPS occupancy | increase in kcat, doubly vs singly occupied enzyme (SULT1A1 [4]; 1-HP sulfonation): ~8 fold | increase in turnover of each subunit, doubly vs singly occupied enzyme (SULT1A1 [4]; 1-HP sulfonation): 4 times

Compound: Nc1ncnc2c1ncn2[C@@H]1O[C@H](COP(=O)(O)OS(=O)(=O)O)[C@@H](OP(=O)(O)O)[C@H]1O [PAPS, 3′-phosphoadenosine 5′-phosphosulfate]
kon for the first site, aggregate value halved (SULT1A1 [5]; corrected for two subunits able to bind the first ligand): 1.0 μM^–1 s^–1 | koff (SULT1A1 [5]; [10]): 0.70 (0.05) s^–1 | kon (SULT1A1 [5]; [10]): 2.0 (0.1) μM^–1 s^–1 | koff (SULT1A1 [5]; [11]): 29 (1) s^–1 | kon (SULT1A1 [5]; [11]): 0.96 (0.01) μM^–1 s^–1 | Kd (SULT1A1 [5]; high-affinity PAPS binding site): 370 nM | Kd (SULT1A1 [5]; low-affinity PAPS binding site): 30000 nM | PAPS binding stoichiometry at the high-affinity site (SULT1A1 [2]; SULT1A1 3.0 μM dimer (16Kd)): 1.1 ± 0.2 PAPS molecules per dimer and 1.1 ± 0.1 PAPS molecules per dimer | Kd (SULT1A1 [2]; high-affinity PAPS binding site, SULT1A1 0.05 μM dimer): 370 nM | difference in affinities (Kd) of the two PAPS binding sites (SULT1A1 [2]; low- vs high-affinity site): 81 fold | Kd (SULT1A1 [2]; low-affinity PAPS binding site, SULT1A1 3.0 μM dimer): 30000 nM
